According to ChEMBL document CHEMBL1157723, “Synthesis and anti-viral activity of azolo-adamantanes against influenza A virus” (Bioorg Med Chem, 2010):
≈ marks a conversion by molar mass, not a printed value.

Experiments:
[1] = Selectivity index, ratio of CTD50 for MDCK cells to EC50 for Influenza A virus (A/Puerto Rico/8/34(H1N1)); format: toxicity, cell-based; conditions: dog, read-out: Selectivity Index
In short: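 Ratio of CTD50 (MDCK, MTT after 48 h) to ED50 (PR8 yield in MDCK by hemagglutination end-point titration after 48 h at 36 °C), both from twofold dilution series.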

MDCK = assay: Cytotoxicity against MDCK cells after 48 hrs by MTT assay; format: cell-based, Canis lupus familiaris; conditions: dog
In short: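 MDCK cells were grown to monolayer in MEM with 5% fetal calf serum and washed with serum-free MEM. Compounds came from 5 mg/ml DMSO stocks as twofold dilutions of 1000–1 µg/ml in MEM, 48 h at 37 °C. After PBS washes, MTT (0.5 mg/ml) was added for 60 min at 37 °C, the deposit dissolved in DMSO and OD read at 535 nm. CTD50 is the concentration reducing viability 50%.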

Influenza A virus = assay: Antiviral activity against Influenza A virus (A/Puerto Rico/8/34(H1N1)) infected in MDCK cells assessed as virus yield after 48 hrs end-point dilution method; format: functional, organism-based; conditions: A/Puerto Rico/8/1934(H1N1)
In short: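 MDCK monolayers were exposed to serial twofold compound dilutions in MEM with 2 mM arginine, 2 mM glutamine and 2 µg/mL trypsin for 1 h at 37 °C, then infected and cultured 48 h at 36 °C. Supernatant was tested by hemagglutination with 1% chicken erythrocytes (1 h, room temperature) and titre by end-point dilution. ED50 is the concentration decreasing virus production […].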

Structure (SMILES)	selectivity ratio [1]	Activity (MDCK) [µg/mL]	EC50 (Influenza A virus) [µg/mL]
Sc1nnnn1-c1ccccc1	< 1	151	> 200
O=S(=O)([O-])O.c1ccc(-n2n[n+](C34CC5CC(CC(C5)C3)C4)nc2SC23CC4CC(CC(C4)C2)C3)cc1	5	289	57
Cc1ncn(C23CC4CC(CC(C(C)N)(C4)C2)C3)n1.Cl.Cl (stereo unspecified)	15	960	62
CCn1n[n+](C23CC4CC(CC(C4)C2)C3)nc1[S-]	41	125	3 (≈ 11.3 µM)
O=c1[nH]nnn1-c1ccccc1	3	> 1000	294 (≈ 1810 µM)
Cc1nnn(C23CC4CC(CC(C4)C2)C3)n1	7	569	77 (≈ 353 µM)
CC(N)C12CC3CC(C1)CC(n1cnc(Cl)n1)(C3)C2.Cl (stereo unspecified)	9	140	15
CC(N)C12CC3CC(C1)CC(n1ncnn1)(C3)C2.Cl (stereo unspecified)	18	423	23
O=C(O)c1nn(C23CC4CC(CC(C4)C2)C3)cc1Br	1	443	300 (≈ 922 µM)
CC(N)C12CC3CC(C1)CC(n1cnc([N+](=O)[O-])n1)(C3)C2.Cl (stereo unspecified)	1	131	120
Cc1nnn(C23CC4CC(CC(N)(C4)C2)C3)n1.Cl	16	213	13
CCc1nnn(C23CC4CC(CC(N)(C4)C2)C3)n1.Cl	10	262	25
CCOC(=O)Cc1nnn(C23CC4CC(CC(N)(C4)C2)C3)n1.Cl	7	127	18
NC1N=NC(Cc2nnn(C34CC5CC(CC(C5)C3)C4)n2)=N1 (stereo unspecified)	2	0.18	0.09 (≈ 0.3 µM)
Cl.NC12CC3CC(C1)CC(n1cncn1)(C3)C2	12	1489	123
Cl.NC12CC3CC(C1)CC(n1cnc(Br)n1)(C3)C2	6	620	111

Structure (SMILES)	selectivity ratio [1]	Activity (MDCK) [µg/mL]	EC50 (Influenza A virus) [µg/mL]
O=C(O)Cc1nnn(C23CC4CC(CC(C4)C2)C3)n1	> 7	> 500	71 (≈ 271 µM)
CCCCOC(=O)Cc1nnn(C23CC4CC(CC(C4)C2)C3)n1	< 1	< 1	> 1
c1nnn(C23CC4CC(CC(C4)C2)C3)n1	5	253	56 (≈ 274 µM)
Cc1nn(C23CC4CC(CC(C4)C2)C3)c(C)c1N	6	600	100 (≈ 408 µM)
[S-]c1n[n+](C23CC4CC(CC(C4)C2)C3)nn1-c1ccccc1	2	300	130 (≈ 416 µM)
Cc1nnn(C23CC4CC(CC(C(C)N)(C4)C2)C3)n1.Cl (stereo unspecified)	30	242	8
S=c1[nH]nnn1C12CC3CC(CC(C3)C1)C2	11	167	15 (≈ 63.5 µM)
OC12CC3CC(C1)CC(n1nn[nH]c1=S)(C3)C2	18	146	8 (≈ 31.7 µM)
c1nnnn1C12CC3CC(CC(C3)C1)C2	25	281	11 (≈ 53.8 µM)
Cl.NC12CC3CC(C1)CC(n1ncnn1)(C3)C2	25	552	22
Clc1ncn(C23CC4CC(CC(C4)C2)C3)n1	10	583	59 (≈ 248 µM)
OC12CC3CC(C1)CC(N=C=S)(C3)C2	> 3	> 500	150 (≈ 717 µM)
CCc1nnn(C23CC4CC(CC(C(C)N)(C4)C2)C3)n1.Cl (stereo unspecified)	50	299	6
c1ncn(C23CC4CC(CC(C4)C2)C3)n1	5	358	77 (≈ 379 µM)
CCOC(=O)Cc1nnn(C23CC4CC(CC(C4)C2)C3)n1	4	> 1000	232 (≈ 799 µM)
CC(N)C12CC3CC(CC(C3)C1)C2 (stereo unspecified) [RIMANTADINE]	12	60	5 (≈ 27.9 µM)
